Four compounds from ChEMBL document CHEMBL2146410, “Novel N-Substituted Benzimidazolones as Potent, Selective, CNS-Penetrant, and Orally Active M1 mAChR Agonists” (ACS Med Chem Lett, 2010) can be followed below.

Activity calls are given as the source filed them. The rule behind the calls is not given here. Some results are limits rather than exact numbers.

Series [1] addresses T1, Muscarinic acetylcholine receptor M4 (Homo sapiens) (UniProt P08173).
T1 sequence (whole entry): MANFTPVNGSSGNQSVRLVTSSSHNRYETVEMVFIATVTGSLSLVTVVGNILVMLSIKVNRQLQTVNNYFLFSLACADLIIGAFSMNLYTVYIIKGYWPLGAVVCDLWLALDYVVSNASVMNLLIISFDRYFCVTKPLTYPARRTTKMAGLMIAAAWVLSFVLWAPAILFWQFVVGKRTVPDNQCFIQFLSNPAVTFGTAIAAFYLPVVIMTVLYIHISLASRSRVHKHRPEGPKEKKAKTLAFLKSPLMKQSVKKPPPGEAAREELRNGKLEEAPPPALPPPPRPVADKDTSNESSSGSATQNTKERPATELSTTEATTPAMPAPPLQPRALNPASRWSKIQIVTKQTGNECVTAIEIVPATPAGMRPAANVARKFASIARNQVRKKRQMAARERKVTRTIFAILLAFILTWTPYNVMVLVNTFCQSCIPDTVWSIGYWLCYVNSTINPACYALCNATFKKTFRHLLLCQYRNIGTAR
Description: Intrinsic activity at human muscarinic M4 receptor expressed in CHO cells coexpressing Galpha16 subunit assessed as intracellular calcium mobilization after 10 to 15 mins by FLIPR assay. It is filed as functional, cell-based.

Series [2] concerns the target T2, Muscarinic acetylcholine receptor M3 (Homo sapiens, UniProt P20309). The series can be described thus: Intrinsic activity at human muscarinic M3 receptor expressed in CHO cells assessed as intracellular calcium mobilization after 10 to 15 mins by FLIPR assay. It is filed as functional, cell-based.
Target sequence in this assay (P20309 whole entry, looked up): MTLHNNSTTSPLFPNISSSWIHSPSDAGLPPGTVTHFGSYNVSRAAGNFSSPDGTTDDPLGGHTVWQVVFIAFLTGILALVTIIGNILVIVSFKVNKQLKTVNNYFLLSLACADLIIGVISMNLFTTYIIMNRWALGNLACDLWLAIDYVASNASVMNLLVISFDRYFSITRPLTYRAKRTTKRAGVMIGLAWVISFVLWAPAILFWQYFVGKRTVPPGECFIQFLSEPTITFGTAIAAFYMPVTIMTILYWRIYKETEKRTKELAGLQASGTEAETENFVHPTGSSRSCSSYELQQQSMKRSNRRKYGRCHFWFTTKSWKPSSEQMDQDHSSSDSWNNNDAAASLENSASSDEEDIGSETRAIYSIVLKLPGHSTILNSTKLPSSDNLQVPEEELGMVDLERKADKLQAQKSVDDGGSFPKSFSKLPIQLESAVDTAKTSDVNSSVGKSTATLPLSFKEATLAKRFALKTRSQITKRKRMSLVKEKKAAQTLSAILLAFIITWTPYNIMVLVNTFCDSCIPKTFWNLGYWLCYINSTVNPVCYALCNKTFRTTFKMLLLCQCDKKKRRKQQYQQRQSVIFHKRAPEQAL
The nature of series [3]: Ratio of drug level in brain to blood in rat at 3 mg/kg, po. The series is classed as ADME, organism-based. Also noted: dose 3 mg/kg, route oral.
The target in series [4] is T3, Muscarinic acetylcholine receptor M4 (Homo sapiens, UniProt P08173).
T3 sequence (P08173 whole entry): T1 sequence (whole entry)
The series can be described thus: Agonist activity at human muscarinic M4 receptor expressed in CHO cells coexpressing Galpha16 subunit assessed as intracellular calcium mobilization after 10 to 15 mins by FLIPR assay. The series is classed as functional, cell-based. (Calcium flux is commonly read through the fluorescence of an indicator in the cells.)

For series [5], the target named is T2, Muscarinic acetylcholine receptor M3. The series can be described thus: Agonist activity at human muscarinic M3 receptor expressed in CHO cells assessed as intracellular calcium mobilization after 10 to 15 mins by FLIPR assay. The series is classed as functional, cell-based.
Target sequence in this assay (P20309 whole entry): as the sequence (P20309 whole entry, looked up) above
A short description of series [6]: Half life in rat at 3 mg/kg, po. As to conditions: in vivo. More on the design: dose 3 mg/kg, route oral. It is filed as ADME, organism-based.
The target in series [7] is T4, Muscarinic acetylcholine receptor M2 (Homo sapiens) (UniProt P08172).
T4 sequence (whole entry): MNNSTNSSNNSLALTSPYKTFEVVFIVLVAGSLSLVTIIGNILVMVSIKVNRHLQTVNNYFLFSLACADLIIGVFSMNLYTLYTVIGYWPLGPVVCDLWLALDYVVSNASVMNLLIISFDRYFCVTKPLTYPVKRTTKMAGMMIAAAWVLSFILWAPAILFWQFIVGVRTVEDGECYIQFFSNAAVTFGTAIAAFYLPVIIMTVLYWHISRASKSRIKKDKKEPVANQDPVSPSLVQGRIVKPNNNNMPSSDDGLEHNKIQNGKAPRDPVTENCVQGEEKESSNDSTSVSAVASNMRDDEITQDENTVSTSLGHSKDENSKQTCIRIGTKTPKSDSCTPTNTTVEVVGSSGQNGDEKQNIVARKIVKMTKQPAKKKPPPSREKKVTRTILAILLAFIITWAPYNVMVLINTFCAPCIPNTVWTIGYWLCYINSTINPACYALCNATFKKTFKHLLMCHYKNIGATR
The series can be described thus: Intrinsic activity at human muscarinic M2 receptor expressed in CHO cells coexpressing Galpha16 subunit assessed as intracellular calcium mobilization after 10 to 15 mins by FLIPR assay. It is filed as functional, cell-based.

Series [8] has as its target T5, Muscarinic acetylcholine receptor M1 (Homo sapiens) (UniProt P11229).
T5 sequence (whole entry): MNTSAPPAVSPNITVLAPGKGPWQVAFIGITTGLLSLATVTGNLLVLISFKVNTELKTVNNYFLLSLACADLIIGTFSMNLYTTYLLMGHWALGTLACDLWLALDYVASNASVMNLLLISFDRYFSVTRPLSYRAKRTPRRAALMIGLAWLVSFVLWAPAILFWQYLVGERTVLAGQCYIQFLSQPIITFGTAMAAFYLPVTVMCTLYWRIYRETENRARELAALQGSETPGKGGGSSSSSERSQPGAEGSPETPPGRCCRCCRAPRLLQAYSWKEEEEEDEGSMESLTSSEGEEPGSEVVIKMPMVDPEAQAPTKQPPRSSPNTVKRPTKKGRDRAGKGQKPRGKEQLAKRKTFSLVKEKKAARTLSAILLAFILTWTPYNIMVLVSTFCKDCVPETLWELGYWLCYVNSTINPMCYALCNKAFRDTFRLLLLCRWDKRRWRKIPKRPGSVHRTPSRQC
The series can be described thus: Intrinsic activity at human muscarinic M1 receptor expressed in CHO cells assessed as intracellular calcium mobilization after 10 to 15 mins by FLIPR assay. It is filed as functional, cell-based. An outline of the steps: (§1)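 Human M1 mAChR stably expressed in CHO cells; agonist-induced intracellular Ca2+ mobilization read by fluorometric imaging plate reader (FLIPR).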

Series [9] addresses T6, Muscarinic acetylcholine receptor M1 (Homo sapiens, UniProt P11229).
T6 sequence (P11229 whole entry): T5 sequence (whole entry)
Description: Agonist activity at human muscarinic M1 receptor expressed in CHO cells assessed as intracellular calcium mobilization after 10 to 15 mins by FLIPR assay. The series is classed as functional, cell-based. Summed up:
as §1

The target in series [10] is Voltage-gated inwardly rectifying potassium channel KCNH2 (Homo sapiens, UniProt Q12809). The series can be described thus: Binding affinity to human ERG.
Series [11] addresses T7, Muscarinic acetylcholine receptor M2 (Homo sapiens, UniProt P08172).
T7 sequence (P08172 whole entry): T4 sequence (whole entry)
Description: Agonist activity at human muscarinic M2 receptor expressed in CHO cells coexpressing Galpha16 subunit assessed as intracellular calcium mobilization after 10 to 15 mins by FLIPR assay. It is filed as functional, cell-based.

The subject of series [12] is Rattus norvegicus. Description: Increase in neuronal firing rate in Sprague-Dawley rat hippocampal CA1 region at 1 mg/kg, iv pretreated with 3 mg/kg, ip mAChR antagonist scopolamine for 10 mins. It is filed as functional, organism-based.
Series [13] deals with Rattus norvegicus. Description: Antidementia activity against scopolamine-induced amnesia in Wistar rat assessed as improvement in recall latency to transfer from bright to dark compartment administered orally 2 hrs before scopolamine challenge measured after 24 hrs post training by passive avoidance test. The series is classed as functional, organism-based. Summed up: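 Rat passive avoidance task with scopolamine (0.8 mg/kg) given to induce amnesia. Test agent dosed orally at 1, 3 and 10 mg/kg. Groups compared with vehicle-treated controls and with scopolamine alone.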

The test system of series [14] is Rattus norvegicus. The series can be described thus: Increase in neuronal firing rate in Sprague-Dawley rat hippocampal CA1 region at 0.3 mg/kg, iv. The series is classed as functional, organism-based. More on the design: dose 0.3 mg/kg. Summed up:
(§2)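 Rat hippocampal CA1 neuronal cell firing rate recorded after iv dosing at 0.3 or 1 mg/kg. Where used, scopolamine was given at 3 mg/kg ip […] before the iv dose. Statistics by repeated measures ANOVA.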

Series [15] has as its system Rattus norvegicus. The series can be described thus: Increase in neuronal firing rate in Sprague-Dawley rat hippocampal CA1 region at 1 mg/kg, iv. The series is classed as functional. An outline of the steps:
as §2

The test system of a further series is Liver microsomes. Description: Intrinsic clearance in human liver microsomes. It is filed as ADME, Microsome. A general note: Liver microsomes are a subcellular fraction often used to study metabolism.
Series [16] can be described thus: Half life in rat at 1 mg/kg, iv. The series is classed as ADME, organism-based. More on the design: dose 1 mg/kg, route intravenous. Conditions: in vivo.
Series [17] has as its target T8, Muscarinic acetylcholine receptor M5 (Homo sapiens, UniProt P08912).
T8 sequence (P08912 whole entry): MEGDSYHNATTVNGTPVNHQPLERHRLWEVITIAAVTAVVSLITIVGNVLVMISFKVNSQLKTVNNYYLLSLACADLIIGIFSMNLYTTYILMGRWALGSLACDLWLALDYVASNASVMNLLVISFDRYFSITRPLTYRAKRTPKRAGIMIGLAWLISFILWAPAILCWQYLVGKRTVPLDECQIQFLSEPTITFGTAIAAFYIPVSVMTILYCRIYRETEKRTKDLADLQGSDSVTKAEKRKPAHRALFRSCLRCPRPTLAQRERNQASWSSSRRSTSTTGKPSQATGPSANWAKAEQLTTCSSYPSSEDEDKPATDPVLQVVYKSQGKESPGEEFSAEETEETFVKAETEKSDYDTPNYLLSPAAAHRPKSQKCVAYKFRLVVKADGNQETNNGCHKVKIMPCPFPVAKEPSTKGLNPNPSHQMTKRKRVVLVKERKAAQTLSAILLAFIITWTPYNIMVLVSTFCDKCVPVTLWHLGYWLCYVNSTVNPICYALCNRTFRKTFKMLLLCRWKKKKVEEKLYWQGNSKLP
Description: Agonist activity at human muscarinic M5 receptor expressed in CHO cells assessed as intracellular calcium mobilization after 10 to 15 mins by FLIPR assay. It is filed as functional, cell-based.

Series [18] is described as follows: Blood clearance in rat at 1 mg/kg, iv. It is filed as ADME, organism-based. More on the design: dose 1 mg/kg, route intravenous.
The target in a further series is D(2) dopamine receptor (Homo sapiens, UniProt P14416). The series can be described thus: Binding affinity to dopamine D2 receptor.
The next series deals with D(3) dopamine receptor (Homo sapiens, UniProt P35462). The series can be described thus: Binding affinity to dopamine D3 receptor.
The target of series [19] is T9, 5-hydroxytryptamine receptor 1A (Homo sapiens, UniProt P08908).
T9 sequence (P08908 whole entry): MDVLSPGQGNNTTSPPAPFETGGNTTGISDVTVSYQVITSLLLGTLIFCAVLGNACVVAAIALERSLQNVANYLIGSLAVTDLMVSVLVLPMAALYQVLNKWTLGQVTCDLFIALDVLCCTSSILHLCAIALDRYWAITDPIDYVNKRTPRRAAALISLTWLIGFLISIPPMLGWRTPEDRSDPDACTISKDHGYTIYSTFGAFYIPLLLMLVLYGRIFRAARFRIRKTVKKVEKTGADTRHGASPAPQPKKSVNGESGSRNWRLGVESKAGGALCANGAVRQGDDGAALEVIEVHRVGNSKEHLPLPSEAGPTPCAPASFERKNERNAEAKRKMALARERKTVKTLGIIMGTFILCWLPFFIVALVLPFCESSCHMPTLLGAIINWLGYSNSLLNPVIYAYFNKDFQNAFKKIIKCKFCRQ
The series can be described thus: Activity at 5HT1A receptor.

The target of series [20] is 5-hydroxytryptamine receptor 2A (Homo sapiens, UniProt P28223). The series can be described thus: Binding affinity to 5HT2A receptor.
Chain of 5-hydroxytryptamine receptor 2A (P28223 whole entry): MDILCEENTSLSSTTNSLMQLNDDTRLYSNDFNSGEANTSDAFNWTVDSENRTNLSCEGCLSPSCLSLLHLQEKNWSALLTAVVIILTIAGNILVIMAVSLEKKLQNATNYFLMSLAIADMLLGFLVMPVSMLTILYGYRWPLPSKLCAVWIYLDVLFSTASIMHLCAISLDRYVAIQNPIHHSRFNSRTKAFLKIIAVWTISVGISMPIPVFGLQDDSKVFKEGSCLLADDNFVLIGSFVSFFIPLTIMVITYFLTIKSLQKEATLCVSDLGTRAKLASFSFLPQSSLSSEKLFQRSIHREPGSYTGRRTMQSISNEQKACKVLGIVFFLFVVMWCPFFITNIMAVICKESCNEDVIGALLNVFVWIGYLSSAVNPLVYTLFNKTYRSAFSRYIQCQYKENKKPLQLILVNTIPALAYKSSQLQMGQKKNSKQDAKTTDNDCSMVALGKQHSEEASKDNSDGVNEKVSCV

Chain of Voltage-gated inwardly rectifying potassium channel KCNH2 (Q12809 whole entry): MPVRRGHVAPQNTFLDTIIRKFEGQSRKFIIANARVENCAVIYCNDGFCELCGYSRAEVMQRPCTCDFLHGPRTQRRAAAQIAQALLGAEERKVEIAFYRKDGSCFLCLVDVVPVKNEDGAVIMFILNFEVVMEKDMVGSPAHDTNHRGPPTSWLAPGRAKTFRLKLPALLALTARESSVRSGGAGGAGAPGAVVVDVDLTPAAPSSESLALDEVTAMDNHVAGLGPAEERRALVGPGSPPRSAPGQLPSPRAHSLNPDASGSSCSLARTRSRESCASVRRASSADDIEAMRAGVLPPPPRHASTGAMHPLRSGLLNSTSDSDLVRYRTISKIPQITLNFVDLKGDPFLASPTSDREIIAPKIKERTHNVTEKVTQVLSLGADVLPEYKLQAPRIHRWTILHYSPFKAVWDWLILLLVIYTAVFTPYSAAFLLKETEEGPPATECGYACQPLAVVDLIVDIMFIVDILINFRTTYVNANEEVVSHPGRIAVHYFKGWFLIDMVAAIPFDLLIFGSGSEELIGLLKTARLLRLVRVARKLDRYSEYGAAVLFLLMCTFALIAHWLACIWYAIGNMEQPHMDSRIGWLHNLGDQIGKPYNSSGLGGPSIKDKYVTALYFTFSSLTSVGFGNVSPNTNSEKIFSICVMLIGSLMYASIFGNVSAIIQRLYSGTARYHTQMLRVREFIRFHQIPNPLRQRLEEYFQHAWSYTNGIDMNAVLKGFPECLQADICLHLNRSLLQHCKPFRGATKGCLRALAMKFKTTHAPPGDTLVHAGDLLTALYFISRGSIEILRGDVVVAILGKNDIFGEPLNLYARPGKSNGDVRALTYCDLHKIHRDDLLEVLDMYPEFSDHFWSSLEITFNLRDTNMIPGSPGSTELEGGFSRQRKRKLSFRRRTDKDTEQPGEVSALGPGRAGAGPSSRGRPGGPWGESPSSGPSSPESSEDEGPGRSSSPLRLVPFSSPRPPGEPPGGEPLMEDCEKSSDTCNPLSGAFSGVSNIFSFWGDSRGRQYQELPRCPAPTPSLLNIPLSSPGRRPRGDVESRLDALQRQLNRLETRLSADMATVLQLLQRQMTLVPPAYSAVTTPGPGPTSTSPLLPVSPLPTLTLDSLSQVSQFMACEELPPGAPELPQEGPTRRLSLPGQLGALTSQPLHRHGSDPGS
Chain of D(2) dopamine receptor (P14416 whole entry): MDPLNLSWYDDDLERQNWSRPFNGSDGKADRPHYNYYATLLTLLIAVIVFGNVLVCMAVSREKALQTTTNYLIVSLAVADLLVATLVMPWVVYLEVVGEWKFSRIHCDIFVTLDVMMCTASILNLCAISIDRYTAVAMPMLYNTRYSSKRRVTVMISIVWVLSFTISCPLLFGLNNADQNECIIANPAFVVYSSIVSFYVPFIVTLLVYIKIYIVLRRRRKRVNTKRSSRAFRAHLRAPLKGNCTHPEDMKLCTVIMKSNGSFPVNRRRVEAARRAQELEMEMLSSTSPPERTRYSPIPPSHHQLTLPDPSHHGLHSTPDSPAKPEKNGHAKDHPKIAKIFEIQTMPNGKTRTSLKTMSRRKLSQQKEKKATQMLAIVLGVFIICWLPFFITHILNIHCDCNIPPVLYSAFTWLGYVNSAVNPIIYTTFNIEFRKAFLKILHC
Chain of D(3) dopamine receptor (P35462 whole entry): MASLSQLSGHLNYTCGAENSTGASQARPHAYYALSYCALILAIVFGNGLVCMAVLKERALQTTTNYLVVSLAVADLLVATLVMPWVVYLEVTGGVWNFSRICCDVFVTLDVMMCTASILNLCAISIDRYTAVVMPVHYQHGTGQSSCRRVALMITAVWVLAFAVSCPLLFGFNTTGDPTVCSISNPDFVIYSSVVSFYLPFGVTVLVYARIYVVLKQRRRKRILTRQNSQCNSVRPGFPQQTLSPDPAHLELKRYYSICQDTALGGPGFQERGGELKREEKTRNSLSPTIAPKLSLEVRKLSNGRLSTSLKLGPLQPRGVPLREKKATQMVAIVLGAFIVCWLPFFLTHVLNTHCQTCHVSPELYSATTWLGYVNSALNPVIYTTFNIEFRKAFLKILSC

As for `Cc1ccc2[nH]c(=O)n(C3CCN(C4CCOCC4)CC3)c2c1`, the Intrinsic activity in series [1] turned out to be 68%; in [2], 72%; in [7] it was 71%; in series [8], 92%. Moreover, the Kp in series [3] stood at 0.6. The EC50 is 631 nM in series [4], 3980 nM in series [5], 5.01 nM in series [9] and 631 nM in series [11]. In [6], this compound had a half-life of 2.6 h. Further, the IC50 in [10] is 25100 nM.

With `Cc1cc2c(cc1F)[nH]c(=O)n2C1CCN(C2CCOCC2)CC1`, the outcome in the series on Rattus norvegicus [12] and with Rattus norvegicus [14] was inactive. In addition, the Intrinsic activity in series [1] is 71%; in [2], 58%; in series [7] it was 71%; in series [8], 94%. For the same compound, the Activity result with Rattus norvegicus [13] was “Dose-dependent effect”. Also, the Kp in [3] came out at 0.6. Further, the EC50 in [4] was 501 nM. The “fold change (FC)” value with Rattus norvegicus [15] amounted to 3. The IC50 in series [10] was 12600 nM.

The compound `O=c1[nH]c2ccccc2n1C1CCN(C2CCOCC2)CC1` had a CLH in the series on Liver microsomes of 0.5 mL/min/g. Also, the Intrinsic activity in [1] is 77%; in [7], 88%; in [8] it was 101%. For the same compound, the EC50 in series [5] and in series [17] was more than 10000 nM each time. Besides, the half-life in [16] is 0.5 h. For the same compound, the clearance in series [18] was found to be 68 mL/min/kg.

Consider `O=c1[nH]c2ccccc2n1C1CCN(CCCOc2ccc(F)cc2)CC1`, for which the Ki at D(2) dopamine receptor is 0.501 nM; at D(3) dopamine receptor it was 1.26 nM; in series [20], 3.16 nM. In addition, the EC50 in series [4] was more than 25100 nM; in series [5] it was more than 25100 nM; in [19], 50.1 nM; in series [9] it was 398 nM; in [11], more than 25100 nM. In addition, in series [8], the Intrinsic activity turned out to be 86%. The IC50 in series [10] is 79.4 nM.

What is called Kp is tissue or fluid exposure divided by exposure in the circulation. The EC50 is the concentration giving half of the maximal effect. One may read the half-life as how long it takes for the measured level to halve. Low values mean fast loss, high ones slow loss. For orientation: IC50 means the midpoint of a concentration-inhibition curve. A high value points to weaker potency in that assay. As a reminder, the clearance is a measure of how efficiently the substance is removed, as volume per time. High values mean a high capacity for elimination, low ones a low capacity for elimination. The Ki is the equilibrium dissociation constant of an inhibitor or competing ligand from its target. Read a high Ki as weaker binding.
